# Source: paper PMC3947748 (Journal of biomolecular screening, 2010)
# Read-outs that look alike come from different tables or passages of the source.
# Tests used:
# Nek2 [1] = target: T1, Nek2 (Homo sapiens, UniProt P51955); assay: Filter assay of Nek2 kinase activity; assay type: biochemical
# T1 sequence (P51955 1-445): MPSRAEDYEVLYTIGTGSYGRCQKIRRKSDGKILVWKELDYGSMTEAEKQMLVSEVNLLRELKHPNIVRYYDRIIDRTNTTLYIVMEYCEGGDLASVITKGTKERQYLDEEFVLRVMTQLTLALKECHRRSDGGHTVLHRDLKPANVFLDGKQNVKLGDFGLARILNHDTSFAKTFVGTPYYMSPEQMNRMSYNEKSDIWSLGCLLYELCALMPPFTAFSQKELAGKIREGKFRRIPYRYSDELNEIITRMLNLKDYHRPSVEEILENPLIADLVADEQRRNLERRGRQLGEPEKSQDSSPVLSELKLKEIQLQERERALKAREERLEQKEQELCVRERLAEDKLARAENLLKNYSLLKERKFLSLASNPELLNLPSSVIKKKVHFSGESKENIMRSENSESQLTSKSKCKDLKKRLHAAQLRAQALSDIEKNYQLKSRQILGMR
# Nek2 [2] = target: T1, Nek2; assay: FlashPlate radiometric proximity assay of Nek2 kinase activity; assay type: biochemical
# U2OS:GFP-Nek2A cells = assay: Manual immunofluorescence assay of Nek2A-induced centrosome splitting; assay type: cell-based, human; settings: doxycycline-induced cells; 0.5, 5 and 50 μM; 24 hours; γ-tubulin stain
# Summary of the method: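 Tetracycline-inducible stable U2OS:GFP-Nek2A cells were induced with doxycycline together with test compound (0.5, 5, 50 μM) or DMSO (2%) for 24 h. Cells were fixed and stained for γ-tubulin and DNA for indirect immunofluorescence. The percentage of interphase cells with centrosomes more than 2 μm apart was scored. Three repeat experiments, standard deviations; Student's t-test versus DMSO.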
# Nek6 = Nek6 (Homo sapiens, UniProt Q9HC98); assay: Kinase specificity assay; assay type: biochemical
# Sequence of Nek6 (Q9HC98 whole entry, species assumed): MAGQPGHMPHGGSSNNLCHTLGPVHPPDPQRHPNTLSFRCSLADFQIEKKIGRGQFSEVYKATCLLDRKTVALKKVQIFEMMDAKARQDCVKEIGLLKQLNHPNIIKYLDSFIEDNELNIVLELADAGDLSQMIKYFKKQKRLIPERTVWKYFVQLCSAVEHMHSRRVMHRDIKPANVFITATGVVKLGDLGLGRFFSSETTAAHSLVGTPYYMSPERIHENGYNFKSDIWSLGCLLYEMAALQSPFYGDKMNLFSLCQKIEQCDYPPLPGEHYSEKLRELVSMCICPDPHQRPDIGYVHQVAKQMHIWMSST
# HeLa cells = assay: Growth inhibition assay; assay type: cell-based; settings: Homo sapiens, 72 h, read-out: Growth inhibition GI50, HeLa
# Summary of the method: (§1)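 Cells cultured as previously described, seeded at […], then given test compound in DMSO over a concentration range, or DMSO alone (1-2% final), after 24 h. Incubation 72 h.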
# Cdk1/Cyclin B = Cdk1/Cyclin B (Homo sapiens, UniProt P06493); assay: Kinase specificity assay; assay type: biochemical
# Sequence of Cdk1/Cyclin B (P14635 whole entry): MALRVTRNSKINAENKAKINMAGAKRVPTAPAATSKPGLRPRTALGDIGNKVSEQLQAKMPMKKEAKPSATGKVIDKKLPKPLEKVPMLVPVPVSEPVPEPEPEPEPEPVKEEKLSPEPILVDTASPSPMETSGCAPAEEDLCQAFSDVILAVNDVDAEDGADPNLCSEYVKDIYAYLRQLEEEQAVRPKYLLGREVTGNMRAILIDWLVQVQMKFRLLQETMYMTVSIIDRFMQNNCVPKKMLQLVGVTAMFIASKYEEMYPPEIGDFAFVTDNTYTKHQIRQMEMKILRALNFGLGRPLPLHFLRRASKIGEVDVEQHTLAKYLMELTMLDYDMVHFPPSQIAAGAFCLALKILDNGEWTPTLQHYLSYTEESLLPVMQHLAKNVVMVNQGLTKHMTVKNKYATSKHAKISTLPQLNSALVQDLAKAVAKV
# Sequence of Cdk1/Cyclin B (P06493 whole entry): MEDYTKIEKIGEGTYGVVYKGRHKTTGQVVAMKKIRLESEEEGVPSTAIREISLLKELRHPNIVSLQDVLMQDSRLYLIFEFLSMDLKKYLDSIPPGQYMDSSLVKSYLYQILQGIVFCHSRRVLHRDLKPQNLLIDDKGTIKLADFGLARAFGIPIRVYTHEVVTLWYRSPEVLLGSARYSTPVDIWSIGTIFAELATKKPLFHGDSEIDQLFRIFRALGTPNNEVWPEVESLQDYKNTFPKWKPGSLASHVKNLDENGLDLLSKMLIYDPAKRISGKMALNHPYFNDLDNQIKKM
# Aurora A = target: T2, Aurora A (Homo sapiens, UniProt O14965); assay: Kinase specificity assay; assay type: biochemical
# T2 sequence (O14965 1-403): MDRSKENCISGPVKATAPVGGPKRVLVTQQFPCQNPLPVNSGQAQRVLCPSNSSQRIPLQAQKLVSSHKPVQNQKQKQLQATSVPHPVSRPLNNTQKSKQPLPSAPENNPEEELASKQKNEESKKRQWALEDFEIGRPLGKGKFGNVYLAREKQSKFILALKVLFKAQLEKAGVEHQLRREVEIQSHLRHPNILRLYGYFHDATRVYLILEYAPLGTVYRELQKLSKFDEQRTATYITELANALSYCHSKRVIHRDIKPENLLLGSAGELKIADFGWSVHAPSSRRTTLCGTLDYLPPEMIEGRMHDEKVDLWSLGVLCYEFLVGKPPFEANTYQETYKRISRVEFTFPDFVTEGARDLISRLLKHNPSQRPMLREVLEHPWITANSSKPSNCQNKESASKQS
# Nek7 = Nek7 (Homo sapiens, UniProt Q8TDX7); assay: Kinase specificity assay; assay type: biochemical
# Sequence of Nek7 (Q8TDX7 whole entry, species assumed): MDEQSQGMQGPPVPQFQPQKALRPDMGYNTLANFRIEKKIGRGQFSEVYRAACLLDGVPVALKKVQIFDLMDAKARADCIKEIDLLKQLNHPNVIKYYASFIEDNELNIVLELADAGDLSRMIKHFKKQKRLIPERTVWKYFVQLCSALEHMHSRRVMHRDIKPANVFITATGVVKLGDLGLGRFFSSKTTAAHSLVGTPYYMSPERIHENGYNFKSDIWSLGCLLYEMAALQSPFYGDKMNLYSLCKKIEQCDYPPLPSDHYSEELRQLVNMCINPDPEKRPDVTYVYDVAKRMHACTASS
# U2OS cells = assay: Growth inhibition assay; assay type: cell-based; settings: Homo sapiens, 72 h, read-out: Growth inhibition GI50, U2OS
# Summary of the method: as §1
structure (smiles),measurement,setting,value
O=c1cc(N2CCOCC2)oc2c(-c3ccccc3)cccc12 [LY294002],"Nek2 inhibition, filter assay (result in words)",Nek2 [1],inactive
same,"Nek2 inhibition, FlashPlate (result in words)",Nek2 [2],inactive
"Oc1ccc(Nc2nc(OCC3CCCCC3)c3[nH]cnc3n2)cc1 [NU6120, 6-cyclohexylmethoxy-2-(4′-hydroxyanilino)purine]","Effect on Nek2A-induced centrosome splitting (manual scoring, split >2 μm)",U2OS:GFP-Nek2A cells,had no effect on splitting
"CN[C@@H]1C[C@H]2O[C@@](C)([C@@H]1OC)n1c3ccccc3c3c4c(c5c6ccccc6n2c5c31)C(=O)NC4 [Staurosporine, staurosporine]",Hill slope of Nek2 inhibition,Nek2 [2]; data not shown,~1.0
same,inhibition at 25 µM,"Nek2 [2]; read-out: Inhibition of Nek2 activity at 25 μM, entire screen",59 ± 18%
same,inhibition at 25 µM,"Nek2 [2]; read-out: Inhibition of Nek2 activity at 25 μM, typical batch",61.2 ± 2.4%
COC[C@H]1OC(=O)c2coc3c2[C@@]1(C)C1=C(C3=O)[C@@H]2CCC(=O)[C@@]2(C)C[C@H]1OC(C)=O [Wortmannin],IC50,Nek6,> 400 µM
same,GI50,HeLa cells,15 µM
same,IC50,Cdk1/Cyclin B,> 400 µM
same,IC50,Aurora A,> 400 µM
same,IC50,Nek7,> 400 µM
same,GI50,U2OS cells,23.7 µM
